Measurements as given in ChEMBL document CHEMBL4000227, “Structure activity relationships of benzylproline-derived inhibitors of the glutamine transporter ASCT2” (Bioorg Med Chem Lett, 2017).
Active and inactive are the calls of the source. The rule behind the calls is not given here.

Tests used:
Format in all cases: cell-based
[1] = target: T1, Amino acid transporter (Rattus norvegicus) (UniProt Q9Z1J7); experiment: Inhibition of rat ASCT2 expressed in HEK293 cells assessed as outward current by measuring reduction in SCN anion inward current at 1 mM in presence of NaCl and NaSCN by whole cell patch-clamp method
T1 sequence (whole entry): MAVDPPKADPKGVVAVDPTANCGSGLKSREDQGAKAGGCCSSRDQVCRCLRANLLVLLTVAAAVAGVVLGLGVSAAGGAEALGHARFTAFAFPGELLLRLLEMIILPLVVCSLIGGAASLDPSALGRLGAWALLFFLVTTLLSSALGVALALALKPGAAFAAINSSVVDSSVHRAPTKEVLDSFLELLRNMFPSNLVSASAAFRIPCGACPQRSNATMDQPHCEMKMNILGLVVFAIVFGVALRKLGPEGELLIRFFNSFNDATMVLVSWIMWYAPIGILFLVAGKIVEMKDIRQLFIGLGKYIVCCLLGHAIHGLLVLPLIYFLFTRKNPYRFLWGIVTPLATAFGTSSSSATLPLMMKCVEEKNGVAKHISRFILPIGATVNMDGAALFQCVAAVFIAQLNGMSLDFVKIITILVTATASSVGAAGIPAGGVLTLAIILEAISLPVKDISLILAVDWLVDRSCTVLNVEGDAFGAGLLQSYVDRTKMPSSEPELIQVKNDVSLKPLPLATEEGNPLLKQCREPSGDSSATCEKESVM
How it was run: (§1)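 Rat ASCT2 transiently transfected into HEK293T cells (no detectable endogenous ASCT2); whole-cell recording at 0 mV with 140 mM external NaCl, 135 mM internal NaSCN, 10 mM internal alanine. Compound applied at 1 mM; current expressed relative to saturating alanine response, saturating current calculated as I/Imax = c/(c+Km). Outward current taken as inhibition of leak anion conductance.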

[2] = target: T2, Amino acid transporter (Rattus norvegicus, UniProt Q9Z1J7); experiment: Inhibition of rat ASCT2 expressed in HEK293 cells assessed as inhibition of L-alanine/Na+ exchange by measuring reduction in SCN anion inward current in presence of NaCl and NaSCN by whole cell patch-clamp method; conditions: read-out: Ki(app)
T2 sequence (Q9Z1J7 whole entry): T1 sequence (whole entry)

[3] = target: T1, Amino acid transporter (Rattus norvegicus); experiment: Inhibition of rat ASCT2 expressed in HEK293 cells assessed as inhibition of L-alanine/Na+ exchange by measuring reduction in SCN anion inward current at 1 mM in presence of NaCl and NaSCN by whole cell patch-clamp method; how it was run: as §1

O=C(O)[C@@H]1C[C@@H](Cc2ccc(Cl)cc2Cl)CN1
inhibition [1]: Active
Ki [2]: 30 µM
Imax [3]: 56%

O=C(O)[C@@H]1C[C@@H](Cc2ccc(-c3ccccc3)cc2)CN1
inhibition [1]: Active
Ki [2]: 3 µM
Imax [3]: 57%

O=C(O)C1C[C@@H](Cc2ccccc2C(F)(F)F)CN1 (single isomer, unassigned)
inhibition [1]: Active
Ki [2]: 220 µM
Imax [3]: 49%

O=C(O)C1C[C@@H](Cc2ccccc2)CN1 (single isomer, unassigned)
Ki [2]: 2000 µM
Imax [3]: 52%

O=C(O)C1C[C@@H](Cc2ccc(F)c(F)c2)CN1 (single isomer, unassigned)
inhibition [1]: Active
Ki [2]: 73 µM
Imax [3]: 51%

O=C(O)C1C[C@@H](Cc2ccccc2F)CN1 (single isomer, unassigned)
inhibition [1]: Active
Ki [2]: 83 to 87 µM
Imax [3]: 61%

O=C(O)C1C[C@@H](Cc2cccc(F)c2)CN1 (single isomer, unassigned)
inhibition [1]: Active
Ki [2]: 177 µM
Imax [3]: 67%

Cc1ccccc1C[C@H]1CNC(C(=O)O)C1 (single isomer, unassigned)
inhibition [1]: Active
Ki [2]: 38 µM
Imax [3]: 59%

O=C(O)C1C[C@@H](Cc2ccccc2Cl)CN1 (single isomer, unassigned)
inhibition [1]: Active
Ki [2]: 195 µM
Imax [3]: 46%

O=C(O)C1C[C@@H](Cc2ccc(F)cc2)CN1 (single isomer, unassigned)
inhibition [1]: Active
Ki [2]: 190 µM
Imax [3]: 57%

O=C(O)C1C[C@@H](Cc2ccc(C(F)(F)F)cc2)CN1 (single isomer, unassigned)
inhibition [1]: Active
Imax [3]: 47%

O=C(O)C1C[C@@H](Cc2cccc(C(F)(F)F)c2)CN1 (single isomer, unassigned)
inhibition [1]: Active
Imax [3]: 43%

O=C(O)C1C[C@@H](Cc2ccccc2Br)CN1 (single isomer, unassigned)
inhibition [1]: Active
Imax [3]: 55%

O=C(O)C1C[C@@H](Cc2ccccc2[N+](=O)[O-])CN1 (single isomer, unassigned)
inhibition [1]: Active
Imax [3]: 61%
